# Experimental data from publication PMC4514009 (Journal of Radioanalytical and Nuclear Chemistry, 2010).
# System: NMDAR
# Experiment: Autoradiography of NMDAR in vitro by storage phosphor imaging
# Format: binding, Sprague–Dawley (SD) rat
# Settings: EB 0.3 mg pretreatment of slides
# Summary of the method: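 Sagittal brain sections from one healthy Sprague–Dawley rat (290 g) were fixed and air-dried, then shaken 30 min at room temperature in 50 mM Tris–HCl (pH 7.4) with 120 mM NaCl. EB 0.3 mg (60 μL) or saline was applied to the slides, which were preincubated 30 min at room temperature, then incubated with the radiotracer. They were washed three times for 30 min in ice-cold Tris–HCl and exposed 30 min to a phosphor screen. DLU mm−2 were read by ROI, and hippocampus/thalamus ratios were taken per section.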
smiles,measurement,value
"O=c1c2ccccc2[se]n1-c1ccccc1 [EB, Ebselen]",effect on accumulation of ^99mTc-PQQ in hippocampus and cortex,can be inhibited
